Source: PubChem BioAssay (Broad Institute)
T cruzi HTS: inhibitors of intracellular Trypanosoma cruzi; intracellular Trypanosoma cruzi in host cells, plate reader; activity score (inhibition), % at 5.01 µM; hit rate 4.9% among 22,000; AID 651903; in the data active = activity score above about 55%; inconclusive = no clear call, values can overlap the other calls;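 also: parasites and compound incubated about four days before reading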
INS-1E rescue: rescue of cytokine-induced death in INS-1E beta cells | hit rate 0.1% among 20,000 | AID 488910 | protection from cytokine-induced ATP loss, % at 10 µM | INS-1E cytokine-induced death, ATP luminescence, 48 h; normalised: neutral wells 0, positive control 100;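 active = mean replicate protection from cytokine-induced ATP loss at least 50% and at least 75% of replicates each reaching 50%; inconclusive = meets only one of the two criteria, mean or replicate share; inactive = fails both the mean and replicate share criteria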
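assay system = INS-1E rat insulinoma cells | amount = 8000 cells per well | medium = phenol-red-free RPMI with 5% fetal bovine serum | doses = one compound concentration, pin transfer | timing = 48 h cytokine plus compound treatment, 10 min reagent incubation | also added = IL-1β, TNF-α and IFN-γ cytokine mix | signal = CellTiter-Glo luminescence measuring cellular ATP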
A1 apoptosis 2: blocks A1, raising caspase activity. MEF A1-2A-BIM cells, caspase-Glo luminescence, 3 h; percent of clofoctol response, DMSO zero. caspase activation, % (concentration not given with the values). 24,000 tested, under 10 active; in the data active = caspase activation above about 5.9%; inconclusive = no clear call, values can overlap the other calls; inactive = below about 2.2%
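Material: A1-2A-BIM-expressing MEF cells. Buffer or medium: RPMI-1640 plus 10% FBS. Incubation: cells settled overnight, compound exposure 3 h at 37 °C, 5% CO2. Signal: Caspase-Glo 3/7 luminescence, 1 h at room temperature.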
Of the large screens only hits and unclear results are named; the others gave an inactive call. Many of the other results were omitted from the sample, so hits are more common in it than they were.

C[C@H]1CN([C@@H](C)CO)C(=O)Cc2cc(NC(=O)Cc3cn(C)c4ccccc34)ccc2O[C@H]1CN(C)Cc1ccc(Cl)c(Cl)c1	T cruzi HTS 60
C[C@H]1CN([C@@H](C)CO)C(=O)Cc2cc(NS(=O)(=O)c3ccc(Cl)cc3)ccc2O[C@@H]1CN(C)CC1CCCCC1	none
C[C@@H]1CN([C@@H](C)CO)C(=O)Cc2cc(NS(=O)(=O)c3ccc(F)cc3)ccc2O[C@@H]1CN(C)Cc1ccccc1	none (no result: A1 apoptosis 2)
C[C@H]1CN([C@@H](C)CO)C(=O)c2cc(NS(=O)(=O)c3cccs3)ccc2O[C@H]1CN(C)Cc1ccc(C(F)(F)F)cc1	none (no result: INS-1E rescue)
COC(=O)[C@]1(Cc2ccccc2N=[N+]=[N-])N=C(c2ccc(OCCCO)cc2)O[C@@H]1c1ccccc1CN=[N+]=[N-]	none (no result: T cruzi HTS, INS-1E rescue)
COc1ccc(S(=O)(=O)Nc2ccc3c(c2)CC(=O)N([C@H](C)CO)C[C@@H](C)[C@@H](CN(C)S(=O)(=O)c2ccc(OC)cc2)O3)cc1	T cruzi HTS 67
O=C(CCCCC(=O)N/N=C\c1ccc2c(c1)Cc1ccccc1-2)NO	INS-1E rescue 94 (no result: A1 apoptosis 2)
O=C(NO)c1cccc(C(=O)N/N=C/c2ccccc2C(=O)O)c1	none
C[C@H](CO)N1C[C@H](C)[C@H](CN(C)Cc2ccc(-c3ccccc3)cc2)Oc2c(NC(=O)NC3CCCCC3)cccc2C1=O	T cruzi HTS 69
COC(=O)CCCCCCC(=O)N/N=C/c1c(F)c(F)c(F)c(F)c1F	none (no result: A1 apoptosis 2)
C[C@@H]1CN([C@H](C)CO)C(=O)Cc2cc(NC(=O)Cc3cn(C)c4ccccc34)ccc2O[C@@H]1CN(C)S(=O)(=O)c1ccc(Cl)cc1	T cruzi HTS 67 (no result: A1 apoptosis 2)
C[C@@H]1CCCCO[C@H](CN(C)C(=O)Nc2ccc(C(F)(F)F)cc2)[C@H](C)CN([C@@H](C)CO)C(=O)c2cc(NC(=O)Nc3ccccc3)ccc2O1	none (no result: T cruzi HTS, INS-1E rescue)
C[C@H]1CN([C@@H](C)CO)C(=O)Cc2cc(NS(=O)(=O)c3ccc(Cl)cc3)ccc2O[C@@H]1CN(C)Cc1ccc(-c2ccccc2)cc1	T cruzi HTS 61.5 (no result: A1 apoptosis 2)
O=C(CCCCCC(=O)N/N=C/c1c[nH]c2ccccc12)NO	INS-1E rescue 91 (no result: A1 apoptosis 2)
C[C@H]1CN([C@@H](C)CO)C(=O)c2cccc(NC(=O)c3nc4ccccc4s3)c2O[C@@H]1CN(C)Cc1ccc(Oc2ccccc2)cc1	none
COc1cc2c(cc1O)C(c1cccs1)N(C)CC2 (stereo unspecified)	none (no result: T cruzi HTS, INS-1E rescue)
C[C@@H]1CN([C@H](C)CO)C(=O)c2cccc(NC(=O)CCCCCC(=O)Nc3ccccc3N)c2O[C@H]1CN(C)CC1CC1	T cruzi HTS 59 (no result: A1 apoptosis 2)
C[C@H](CO)N1C[C@H](C)[C@H](CN(C)CC2CCCCC2)Oc2c(NC(=O)CCCCCC(=O)Nc3ccccc3N)cccc2C1=O	none
C[C@H](CO)N1C[C@H](C)[C@H](CN(C)Cc2ccc(C(=O)Nc3ccccc3N)cc2)Oc2ccc(NC(=O)Cc3cn(C)c4ccccc34)cc2CC1=O	none (no result: A1 apoptosis 2)
C[C@H](CO)N1C[C@H](C)[C@H](CN(C)S(=O)(=O)c2ccc(F)cc2)Oc2ncc(C#Cc3ccc(C(F)(F)F)cc3)cc2C1=O	T cruzi HTS 85 (no result: INS-1E rescue)
COCCCNC(=O)[C@]1(CCS(=O)(=O)c2ccccc2)N=C(c2ccc(OCCCO)cc2)O[C@@H]1c1ccccc1	none (no result: T cruzi HTS, INS-1E rescue)
C[C@@H]1CN([C@H](C)CO)C(=O)Cc2cc(NC(=O)Nc3cccc4ccccc34)ccc2O[C@H]1CN(C)Cc1ccccc1	T cruzi HTS 79 (no result: A1 apoptosis 2)
C[C@@H]1CN([C@H](C)CO)C(=O)Cc2cc(NC(=O)Nc3cccc4ccccc34)ccc2O[C@@H]1CN(C)C(=O)Nc1ccc(C(F)(F)F)cc1	none (no result: A1 apoptosis 2)
C[C@@H]1CN([C@@H](C)CO)C(=O)c2cc(NC(=O)Nc3ccc(C(F)(F)F)cc3)ccc2O[C@H]1CN(C)Cc1ccc(-c2ccccc2)cc1	none
NC(=O)COc1ccc(/C=N/NC(=O)CCCCCCC(=O)Nc2ccccc2O)cc1	none
C[C@H]1CN([C@@H](C)CO)C(=O)Cc2cc(NC(=O)Nc3ccc(F)cc3)ccc2O[C@@H]1CN(C)Cc1ccc(Oc2ccccc2)cc1	T cruzi HTS 70.3 (no result: A1 apoptosis 2)
O=C(CCCCCCC(=O)Nc1ccccc1O)N/N=C/c1ccccn1	none
COc1ccc(S(=O)(=O)Nc2ccc3c(c2)CC(=O)N([C@@H](C)CO)C[C@H](C)[C@@H](CN(C)S(=O)(=O)c2ccc(OC)cc2)O3)cc1	none
COc1cc(/C=N/NC(=O)c2ccccc2O)c([N+](=O)[O-])cc1OC	none
O=C(CCCCCCC(=O)Nc1ccccc1O)N/N=C/c1ccc(O)cc1O	none (no result: A1 apoptosis 2)
Cc1ccc(S(=O)(=O)N(C)C[C@@H]2Oc3c(NC(=O)Nc4ccc(C(F)(F)F)cc4)cccc3C(=O)N([C@@H](C)CO)C[C@@H]2C)cc1	none (no result: A1 apoptosis 2)
